The values that follow come from article PMC2877169 (Journal of medicinal chemistry, 2010).

Data set [1] has as its target rat protein farnesyltransferase (Rattus norvegicus, UniProt Q02293+Q04631). As to the kind of experiment: Rat protein farnesyltransferase inhibition assay. The format is biochemical. To be noted: for fold reduction in potency/affinity for protein farnesyltransferase compared to 1: relative to compound 1.
In data set [2] the target is recombinant Tc-L14DM (lanosterol 14α-demethylase) (Trypanosoma cruzi, UniProt Q7Z1V1). Kind of data set: Binding to recombinant Tc-L14DM by difference optical spectroscopy. Summed up: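 Difference optical spectroscopy on recombinant T. cruzi lanosterol 14α-demethylase held at 1.4 μM, with test compound added at 200 nM – 2 uM; binding read from the difference spectra.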

In data set [3] the test system is P450 enzymes. As to conditions: read-out: inhibition of P450 enzymes; previously reported weak inhibitor; cited from earlier work.
Data set [4] concerns T. cruzi amastigotes. Kind of data set: T. cruzi amastigote growth. The class given is cell-based, Trypanosoma cruzi. As to conditions: relative to compound 1.

Each structure is given as a SMILES string.

By Kd is commonly meant the free concentration of one partner at which half of the binding sites on the other are occupied at equilibrium, for simple one-to-one binding.

Chain of recombinant Tc-L14DM (lanosterol 14α-demethylase) (Q7Z1V1 whole entry): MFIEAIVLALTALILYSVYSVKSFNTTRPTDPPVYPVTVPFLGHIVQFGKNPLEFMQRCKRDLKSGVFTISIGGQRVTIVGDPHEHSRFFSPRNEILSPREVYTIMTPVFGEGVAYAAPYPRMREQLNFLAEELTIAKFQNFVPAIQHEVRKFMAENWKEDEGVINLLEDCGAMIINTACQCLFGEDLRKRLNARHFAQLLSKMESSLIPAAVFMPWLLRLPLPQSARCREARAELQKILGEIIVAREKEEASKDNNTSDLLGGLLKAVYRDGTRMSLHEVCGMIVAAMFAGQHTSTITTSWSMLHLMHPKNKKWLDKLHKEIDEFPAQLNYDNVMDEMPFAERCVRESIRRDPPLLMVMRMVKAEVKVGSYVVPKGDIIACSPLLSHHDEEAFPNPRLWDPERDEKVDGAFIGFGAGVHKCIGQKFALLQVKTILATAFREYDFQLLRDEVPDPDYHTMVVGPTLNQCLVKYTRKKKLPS

For `Cc1c(Cl)cccc1-c1cc(=O)n(C)c2ccc(C(O)(c3ccc(Cl)cc3)c3cncn3C)cc12` (stereo not shown) [Compound 20, 4-(3-Chloro-2-methylphenyl)-6-((4-chlorophenyl)(hydroxy)(1-methyl-1H-imidazol-5-yl)methyl)-1-methylquinolin-2(1H)-one], the IC50 in data set [1] stood at 0.796 µM.

On to `COC(c1ccc(Cl)cc1)(c1ccc2c(c1)c(-c1cccc(Cl)c1)cc(=O)n2C)c1cncn1C` (stereo not shown) [Compound 3], for which the “fold reduction in potency/affinity for protein farnesyltransferase compared to 1” value (shortened to “fold reduction in potency/affinity”) in data set [1] was found to be 100 fold.

On to `COC(c1ccc(Cl)cc1)(c1ccc2c(c1)c(-c1c(F)cccc1F)cc(=O)n2C)c1cncn1C` (stereo not shown) [Compound 16, 4-(2,6-Difluorophenyl)-6-((4-chlorophenyl)(methoxy)(1-methyl-1H-imidazol-5-yl)methyl)-1-methylquinolin-2(1H)-one], for which the Kd in data set [2] was under 1.4 µM.

On to `CCn1cncc1C(OC)(c1ccc(Cl)cc1)c1ccc2c(c1)c(-c1cccc(Cl)c1)cc(=O)n2C` (stereo not shown) [Compound 26], for which, in data set [1], the “fold reduction in potency/affinity” value is ~ 1,500 fold.

Consider `Cn1cncc1[C@@](N)(c1ccc(Cl)cc1)c1ccc2c(c1)c(-c1cccc(Cl)c1)cc(=O)n2C` [Compound 1, tipifarnib], for which, in data set [3], the IC50 was over 10 µM.

As for `CCn1cncc1C(O)(c1ccc(Cl)cc1)c1ccc2c(c1)c(-c1cccc(Cl)c1)cc(=O)n2C` (stereo not shown) [Compound 27], the IC50 in data set [1] turned out to be 0.03 µM.

For the molecule `COC(c1ccc(Cl)cc1)(c1ccc2c(c1)c(-c1ccccc1)cc(=O)n2C)c1cncn1C` (stereo not shown) [Compound 10], the “fold reduction in potency/affinity” value in data set [1] is reported as ~ 500 fold.

For the molecule `COC(c1ccc(Cl)cc1)(c1ccc2c(c1)c(-c1cccc(Cl)c1C)cc(=O)n2C)c1cncn1C` (stereo not shown) [Compound 2], the “fold more potent at killing T. cruzi amastigotes than 1” value in data set [4] is “about 10 fold”.

On to `CNC(c1ccc(Cl)cc1)(c1ccc2c(c1)c(-c1cccc(Cl)c1C)cc(=O)n2C)c1cncn1C` (stereo not shown) [Compound 23, 4-(3-chloro-2-methylphenyl)-6-((4-chlorophenyl)(methylamino)(1-methyl-1H-imidazol-5-yl)methyl)-1-methylquinolin-2(1H)-one], for which the IC50 in data set [1] stood at 0.957 µM.

Regarding `COC(c1ccc(Cl)cc1)(c1ccc2c(c1)c(-c1cc(C)cc(C)c1)cc(=O)n2C)c1cncn1C` (stereo not shown) [Compound 17], the “fold reduction in potency/affinity” value in data set [1] is listed as ~ 600 fold.
